In ChEMBL document CHEMBL3124924, “Bifunctional ethyl 2-amino-4-methylthiazole-5-carboxylate derivatives: synthesis and in vitro biological evaluation as antimicrobial and anticancer agents” (2014):
Converted amounts (≈) assume the structure as drawn.

Legend:
Assay type in all cases: functional
Staphylococcus aureus [1] = assay: Antibacterial activity against Staphylococcus aureus ATCC 6538 assessed as growth inhibition after 48 hrs by two-fold serial dilution assay; conditions: ATCC 6538, 48 h
How it was run: (§1)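 Twofold serial broth dilution run on compounds giving inhibition zones of 13 mm or more. Organisms pre-grown in suitable broth at 37 °C, 24 h for bacteria and 48 h for fungi. Dilution series 200, 100, 50, 25, 12.5, 6.25. Each 5 mL tube inoculated with 0.1 mL and incubated 37 °C for 48 h. Tubes scored for presence or absence of growth.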

Escherichia coli [2] = assay: Antibacterial activity against Escherichia coli ATCC 25922 assessed as growth inhibition at 1 mg/mL after 24 hrs by agar-cup diffusion method; conditions: ATCC 25922, 24 h, read-out: DIZ
How it was run: (§2)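 Agar-cup diffusion: 1 mL of 6 h broth culture seeded per 100 mL molten sterile agar at 45 °C and poured into plates. 8 mm cups cut, each filled with 0.1 mL of 1 mg/mL test solution. Incubated 37 °C for 24 h, 48 h for C. albicans. DMSO control per organism. Inhibition zone diameter in mm, mean of three measurements.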

Bacillus spizizenii [3] = assay: Antibacterial activity against Bacillus subtilis ATCC 6633 assessed as growth inhibition at 1 mg/mL after 24 hrs by agar-cup diffusion method; conditions: ATCC 6633, 24 h, read-out: DIZ; how it was run: as §2
RPMI-8226 = assay: Cytotoxicity against human RPMI8226 cells assessed as growth inhibition at 10 uM after 48 hrs by SRB assay; conditions: RPMI-8226, 48 h, read-out: GI
How it was run: (§3)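 NCI-60 one-dose primary screen run by the NCI Drug Evaluation Branch across the full 60-line panel. Single high-dose treatment with 48 h continuous drug exposure. Cell growth estimated by sulforhodamine B protein staining. Results given as percent growth of treated cells and expressed as percentage growth inhibition.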

SK-MEL-2 = assay: Cytotoxicity against human SK-MEL-2 cells assessed as growth inhibition at 10 uM after 48 hrs by SRB assay; conditions: SK-MEL-2, 48 h, read-out: GI; how it was run: as §3
HCT-116 = assay: Cytotoxicity against human HCT116 cells assessed as growth inhibition at 10 uM after 48 hrs by SRB assay; conditions: HCT-116, 48 h, read-out: GI; how it was run: as §3
SNB-75 = assay: Cytotoxicity against human SNB75 cells assessed as growth inhibition at 10 uM after 48 hrs by SRB assay; conditions: SNB-75, 48 h, read-out: GI; how it was run: as §3
CCRF-CEM = assay: Cytotoxicity against human CCRF-CEM cells assessed as growth inhibition at 10 uM after 48 hrs by SRB assay; conditions: read-out: GI; how it was run: as §3
MDA-MB-468 = assay: Cytotoxicity against human MDA-MB-468 cells assessed as growth inhibition at 10 uM after 48 hrs by SRB assay; conditions: MDA-MB-468, 48 h, read-out: GI; how it was run: as §3
Bacillus spizizenii [4] = assay: Bactericidal activity against Bacillus subtilis ATCC 6633 after 18 hrs; conditions: ATCC 6633, 18 h
How it was run: (§4)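 Continuation of the broth-dilution MIC test. A loopful from each tube without visible growth spread on a quarter of a Mueller-Hinton agar plate and incubated 18 h. Lowest concentration giving no growth on subculture taken as the MBC.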

Escherichia coli [5] = assay: Bactericidal activity against Escherichia coli ATCC 25922 after 18 hrs; conditions: ATCC 25922, 18 h; how it was run: as §4
[6] = Cytotoxicity against human Hs578T cells assessed as growth inhibition at 10 uM after 48 hrs by SRB assay; conditions: Hs-578T, read-out: GI; how it was run: as §3
SF-268 = assay: Cytotoxicity against human SF268 cells assessed as growth inhibition at 10 uM after 48 hrs by SRB assay; conditions: SF-268, 48 h, read-out: GI; how it was run: as §3
HT-29 = assay: Cytotoxicity against human HT-29 cells assessed as growth inhibition at 10 uM after 48 hrs by SRB assay; conditions: HT-29, 48 h, read-out: GI; how it was run: as §3
SK-MEL-5 = assay: Cytotoxicity against human SK-MEL-5 cells assessed as growth inhibition at 10 uM after 48 hrs by SRB assay; conditions: SK-MEL-5, 48 h, read-out: GI; how it was run: as §3
T47D = assay: Cytotoxicity against human T47D cells assessed as growth inhibition at 10 uM after 48 hrs by SRB assay; conditions: read-out: GI; how it was run: as §3
PC-3 = assay: Cytotoxicity against human PC3 cells assessed as growth inhibition at 10 uM after 48 hrs by SRB assay; conditions: PC-3, 48 h, read-out: GI; how it was run: as §3
Pseudomonas aeruginosa [7] = assay: Antibacterial activity against Pseudomonas aeruginosa ATCC 27853 assessed as growth inhibition after 48 hrs by two-fold serial dilution assay; conditions: ATCC 27853, 48 h; how it was run: as §1
UACC-62 = assay: Cytotoxicity against human UACC62 cells assessed as growth inhibition at 10 uM after 48 hrs by SRB assay; conditions: UACC-62, 48 h, read-out: GI; how it was run: as §3
HOP-92 = assay: Cytotoxicity against human HOP92 cells assessed as growth inhibition at 10 uM after 48 hrs by SRB assay; conditions: HOP-92, 48 h, read-out: GI; how it was run: as §3
SW-620 = assay: Cytotoxicity against human SW620 cells assessed as growth inhibition at 10 uM after 48 hrs by SRB assay; conditions: SW-620, 48 h, read-out: GI; how it was run: as §3
NCI-H522 = assay: Cytotoxicity against human NCI-H522 cells assessed as growth inhibition at 10 uM after 48 hrs by SRB assay; conditions: NCI-H522, 48 h, read-out: GI; how it was run: as §3
HCT-15 = assay: Cytotoxicity against human HCT15 cells assessed as growth inhibition at 10 uM after 48 hrs by SRB assay; conditions: HCT-15, 48 h, read-out: GI; how it was run: as §3
U-251 = assay: Cytotoxicity against human U251 cells assessed as growth inhibition at 10 uM after 48 hrs by SRB assay; conditions: U-251, 48 h, read-out: GI; how it was run: as §3
Escherichia coli [8] = assay: Antibacterial activity against Escherichia coli ATCC 25922 assessed as growth inhibition after 48 hrs by two-fold serial dilution assay; conditions: ATCC 25922, 48 h; how it was run: as §1
Pseudomonas aeruginosa [9] = assay: Bactericidal activity against Pseudomonas aeruginosa ATCC 27853 after 18 hrs; conditions: ATCC 27853, 18 h; how it was run: as §4
MCF7 = assay: Cytotoxicity against human MCF7 cells assessed as growth inhibition at 10 uM after 48 hrs by SRB assay; conditions: MCF7, 48 h, read-out: GI; how it was run: as §3
Bacillus spizizenii [10] = assay: Antibacterial activity against Bacillus subtilis ATCC 6633 assessed as growth inhibition after 48 hrs by two-fold serial dilution assay; conditions: ATCC 6633, 48 h; how it was run: as §1
NCI-H322M = assay: Cytotoxicity against human NCI-H322M cells assessed as growth inhibition at 10 uM after 48 hrs by SRB assay; conditions: read-out: GI; how it was run: as §3
Staphylococcus aureus [11] = assay: Bactericidal activity against Staphylococcus aureus ATCC 6538 after 18 hrs; conditions: ATCC 6538, 18 h; how it was run: as §4
[12] = Cytotoxicity against human UO31 cells assessed as growth inhibition at 10 uM after 48 hrs by SRB assay; conditions: UO-31, 48 h, read-out: GI; how it was run: as §3
A498 = assay: Cytotoxicity against human A498 cells assessed as growth inhibition at 10 uM after 48 hrs by SRB assay; conditions: A498, 48 h, read-out: GI; how it was run: as §3
[13] = Cytotoxicity against human NCI-ADR-RES cells assessed as growth inhibition at 10 uM after 48 hrs by SRB assay; conditions: read-out: GI; how it was run: as §3

Cc1nc(NC(=S)Nc2ccc(F)cc2)sc1C(=O)NN
MIC (Staphylococcus aureus [1]): 6.25 µg/mL (≈ 19.2 µM) | zone of inhibition at 1000 µg/mL (Escherichia coli [2]): > 13 mm | zone of inhibition at 1000 µg/mL (Bacillus spizizenii [3]): > 13 mm | inhibition of growth at 10 µM (RPMI-8226): < 10% | inhibition of growth at 10 µM (SK-MEL-2): 30% | inhibition of growth at 10 µM (HCT-116): 7.87% | inhibition of growth at 10 µM (SNB-75): 7.19% | inhibition of growth at 10 µM (CCRF-CEM): < 10% | inhibition of growth at 10 µM (MDA-MB-468): 5.5% | MBC (Bacillus spizizenii [4]): 12.5 µg/mL (≈ 38.4 µM) | MBC (Escherichia coli [5]): 12.5 µg/mL (≈ 38.4 µM) | inhibition of growth at 10 µM [6]: 2.23% | inhibition of growth at 10 µM (SF-268): < 10% | inhibition of growth at 10 µM (HT-29): < 10% | inhibition of growth at 10 µM (SK-MEL-5): 5.01% | inhibition of growth at 10 µM (T47D): 2.52% | inhibition of growth at 10 µM (PC-3): 2.36% | MIC (Pseudomonas aeruginosa [7]): 50 µg/mL (≈ 154 µM) | inhibition of growth at 10 µM (UACC-62): 10.8% | inhibition of growth at 10 µM (HOP-92): 33.7% | inhibition of growth at 10 µM (SW-620): 6.48% | inhibition of growth at 10 µM (NCI-H522): < 10% | inhibition of growth at 10 µM (HCT-15): < 10% | inhibition of growth at 10 µM (U-251): 5.41% | MIC (Escherichia coli [8]): 12.5 µg/mL (≈ 38.4 µM) | MBC (Pseudomonas aeruginosa [9]): 50 µg/mL (≈ 154 µM) | inhibition of growth at 10 µM (MCF7): < 10% | MIC (Bacillus spizizenii [10]): 12.5 µg/mL (≈ 38.4 µM) | inhibition of growth at 10 µM (NCI-H322M): 15.1% | MBC (Staphylococcus aureus [11]): 6.25 µg/mL (≈ 19.2 µM) | inhibition of growth at 10 µM [12]: 11% | inhibition of growth at 10 µM (A498): < 10% | inhibition of growth at 10 µM [13]: 10%

CCOC(=O)c1sc(NS(=O)(=O)c2ccccc2)nc1C
MIC (Staphylococcus aureus [1]): 25 µg/mL (≈ 76.6 µM) | zone of inhibition at 1000 µg/mL (Escherichia coli [2]): > 13 mm | zone of inhibition at 1000 µg/mL (Bacillus spizizenii [3]): > 13 mm | inhibition of growth at 10 µM (RPMI-8226): < 10% | inhibition of growth at 10 µM (SK-MEL-2): 97.5% | inhibition of growth at 10 µM (HCT-116): 43.1% | inhibition of growth at 10 µM (SNB-75): 3.91% | inhibition of growth at 10 µM (CCRF-CEM): < 10% | inhibition of growth at 10 µM (MDA-MB-468): < 10% | MBC (Bacillus spizizenii [4]): 100 µg/mL (≈ 306 µM) | MBC (Escherichia coli [5]): 50 µg/mL (≈ 153 µM) | inhibition of growth at 10 µM [6]: < 10% | inhibition of growth at 10 µM (SF-268): < 10% | inhibition of growth at 10 µM (HT-29): < 10% | inhibition of growth at 10 µM (SK-MEL-5): < 10% | inhibition of growth at 10 µM (T47D): < 10% | inhibition of growth at 10 µM (PC-3): < 10% | MIC (Pseudomonas aeruginosa [7]): 100 µg/mL (≈ 306 µM) | inhibition of growth at 10 µM (UACC-62): < 10% | inhibition of growth at 10 µM (HOP-92): < 10% | inhibition of growth at 10 µM (SW-620): < 10% | inhibition of growth at 10 µM (NCI-H522): < 10% | inhibition of growth at 10 µM (HCT-15): < 10% | inhibition of growth at 10 µM (U-251): < 10% | MIC (Escherichia coli [8]): 50 µg/mL (≈ 153 µM) | MBC (Pseudomonas aeruginosa [9]): 200 µg/mL (≈ 613 µM) | inhibition of growth at 10 µM (MCF7): < 10% | MIC (Bacillus spizizenii [10]): 100 µg/mL (≈ 306 µM) | inhibition of growth at 10 µM (NCI-H322M): < 10% | MBC (Staphylococcus aureus [11]): 25 µg/mL (≈ 76.6 µM) | inhibition of growth at 10 µM [12]: 13% | inhibition of growth at 10 µM (A498): 11.6% | inhibition of growth at 10 µM [13]: < 10%
